DNMT1 block: DNMT1 (human) enzyme inhibition; P26358; DNMT1 molecular beacon, Hinp1I cleavage, fluorescence; inhibition (reported as % activation of signal), % at 10 µM; hit rate 0.83% among 360,000; in the data active = inhibition above about 50%
GRK2 inh: human GRK2 inhibition via aptamer displacement; P25098; bead flow cytometry, FAM-aptamer displacement from GRK2; inhibition of aptamer binding, % at 10 µM; hit rate 0.59% among 330,000; AID 488847;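 active = inhibition of aptamer binding above 40%, roughly 3 SD of noise, on plates passing a quality check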;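 also: median bead fluorescence of bound FAM aptamer so fluorescent compounds give negative values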
SUMO1-SIM PPI: modulators of human SUMO1-mediated protein-protein interactions | AID 602429 | hit rate 0.33% among 360,000 | P63165 | inhibition, % at 20 µM | SUMO1 binding to a labelled peptide, TR-FRET, 1 h; in the data active = inhibition above about 37%
Target sequence (P63165 whole entry, looked up): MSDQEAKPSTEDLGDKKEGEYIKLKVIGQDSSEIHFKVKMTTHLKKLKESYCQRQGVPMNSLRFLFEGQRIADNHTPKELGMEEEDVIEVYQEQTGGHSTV
STEP inh: blocks human striatal-enriched tyrosine phosphatase; P54829; AID 588621; hit rate 0.25% among 360,000; recombinant STEP, OMFP fluorogenic substrate, fluorescence; inhibition, % at 20 µM;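 active = inhibition at 20 µM, scaled per plate between control wells, above about 37%, limit read from the data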;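 also: 0% = DMSO with enzyme and substrate and 100% = substrate only without enzyme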
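Material: STEP (striatal-enriched tyrosine phosphatase) enzyme, cell-free; Compound dosing: 20 µM single dose in 1% DMSO; Technique: fluorescence read at 480 nm ex / 540 nm em; Times: reaction 20 min, ambient temperature; Medium: 50 mM Bis-Tris pH 6.0 with 2.5 mM DTT and 0.005% Tween 20; Also added: OMFP at 25 µM.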
Scp1 inh: blocks human Scp-1 phosphatase activity; Q9GZU7; Recombinant Scp1, phosphopeptide, malachite green phosphate absorbance; inhibition, % at 20 µM; hit rate 0.88% among 340,000; AID 493091;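 active = inhibition above about 50% at 20 µM, limit read from the data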;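 also: plate controls were DMSO wells with enzyme for no effect and wells lacking enzyme for full effect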
Target sequence (Q9GZU7 76-261 limits assumed): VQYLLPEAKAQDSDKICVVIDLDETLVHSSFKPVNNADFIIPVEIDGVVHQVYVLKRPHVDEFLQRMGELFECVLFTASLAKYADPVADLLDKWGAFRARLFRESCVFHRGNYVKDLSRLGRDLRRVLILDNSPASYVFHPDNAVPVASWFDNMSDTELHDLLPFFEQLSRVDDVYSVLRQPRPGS
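Material – SCP-1 phosphatase catalytic domain, residues 76-261 · Buffer or medium – Acidic Tris acetate buffer with magnesium and detergent · Also added – Phospho 17-mer peptide substrate · Compound – single 20 µM dose, 1% DMSO · Times – 45 min room-temperature reaction, 5 min colour, 30 min stabiliser · Technique – Phosphate-binding colour reagent, absorbance read at 630 nm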
LMPTP block: LMPTP (human) inhibition. P24666. hit rate 0.22% among 360,000. inhibition, % at 20 µM. recombinant LMPTP-A, OMFP fluorogenic substrate, fluorescence intensity;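 active = compounds that cut the enzyme signal by at least half of the control window in the single-dose screen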;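 also: plate controls were DMSO wells with enzyme plus substrate for no effect and substrate without enzyme for full effect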
Target sequence (P24666 whole entry, looked up): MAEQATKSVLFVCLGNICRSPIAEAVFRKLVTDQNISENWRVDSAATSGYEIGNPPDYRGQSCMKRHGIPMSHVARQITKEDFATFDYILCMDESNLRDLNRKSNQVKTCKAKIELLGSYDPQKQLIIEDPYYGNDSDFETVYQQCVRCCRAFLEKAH
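Test system – LMPTP-A enzyme · Amount – LMPTP-A at 0.625 nM final in the reaction · Buffer or medium – Bis-Tris pH 6.0, DTT, detergent · Reagent – OMFP 400 µM · Doses – single 20 µM dose · Schedule – reaction 50 min, room temperature, dark · Detection – fluorescence intensity of OMFP turnover product · Evaluation – percent inhibition versus substrate-only and uninhibited controls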
* marks the source's active call; other numbers are inactive results. Sampled rows, rich in hits. Any-hit rate of the full collection: about 2.1%.

How did O=C(c1ccc([N+](=O)[O-])cc1)N(Cc1cccs1)C1CCS(=O)(=O)C1 (stereo not given) do in these assays?
DNMT1 block: 1.4; GRK2 inh: 0.0; SUMO1-SIM PPI: -27.9; STEP inh: -2.1; Scp1 inh: 3.4; LMPTP block: 1.3

How did CC[n+]1c(/C=C/c2ccc(N(C)C)cc2)ccc2ccccc21 do in these assays?
DNMT1 block: -0.8; GRK2 inh: 0.0; SUMO1-SIM PPI: -29.6; STEP inh: 23.9; Scp1 inh: 13.2; LMPTP block: 35.8

How did O=C(Nc1cccc(C(=O)O)c1)/C(=C/c1cccc([N+](=O)[O-])c1)NC(=O)c1cccc(Br)c1 do in these assays?
DNMT1 block: -0.3; GRK2 inh: 0.0; SUMO1-SIM PPI: -14.1; STEP inh: 2.1; Scp1 inh: 18.7; LMPTP block: -1.8

What do the screens show for `CCc1nc2cccnc2n1-c1ccc(CC(=O)NC(C)CC)cc1` (stereo not given)?
DNMT1 block: 2.3; GRK2 inh: 0.0; SUMO1-SIM PPI: 2.9; STEP inh: -0.1; Scp1 inh: -7.0; LMPTP block: -1.0

What do the screens show for `O=C(COc1ccccc1C(=O)N/N=C\c1ccc(O)c(O)c1)N/N=C/c1ccc(O)c(O)c1`?
DNMT1 block: 3.9; GRK2 inh: 21.0; SUMO1-SIM PPI: 20.9; STEP inh: -2.4; Scp1 inh: 61.4*; LMPTP block: 10.8

How did CCCCCCCCCC[n+]1cccc2c3ccccc3ccc21 do in these assays?
DNMT1 block: 12.9; SUMO1-SIM PPI: -23.3; STEP inh: 7.5; Scp1 inh: 65.4*; LMPTP block: 4.6

What do the screens show for `O=C(c1ccc(Br)o1)N1CCN(c2ccc3nnc(-c4ccc(F)cc4)n3n2)CC1`?
DNMT1 block: -7.5; GRK2 inh: 6.0; SUMO1-SIM PPI: 48.8*; STEP inh: 2.3; Scp1 inh: 6.1; LMPTP block: 0.1

How did O=C1C=C(N2CCOCC2)c2ccccc2C1=O do in these assays?
DNMT1 block: 81.7*; GRK2 inh: 6.0; SUMO1-SIM PPI: 39.9*; STEP inh: 0.6; Scp1 inh: 0.3; LMPTP block: 10.9

How did CCCCc1c(O)c2ccccc2n(CCCC)c1=O do in these assays?
DNMT1 block: -2.4; GRK2 inh: 1.0; SUMO1-SIM PPI: 5.7; STEP inh: -3.9; Scp1 inh: -6.3; LMPTP block: 0.3

Results for C/C(=N\Nc1cc(C)nc(-c2ccccc2O)n1)c1ccccc1 ?
DNMT1 block: -8.5; GRK2 inh: 0.0; SUMO1-SIM PPI: 2.0; STEP inh: 0.1; Scp1 inh: -6.4; LMPTP block: 5.1

How did CN(Cc1cccc(Cl)c1Cl)C(=O)c1ccccc1SCC(=O)N1CCCC1 do in these assays?
DNMT1 block: -3.5; SUMO1-SIM PPI: 5.3; STEP inh: 1.0; Scp1 inh: -4.9; LMPTP block: 0.0

What do the screens show for `Cc1cc(C)cc(Cn2cc(CN3CC(N4CCCCC4)CS3(=O)=O)nn2)c1` (stereo not given)?
SUMO1-SIM PPI: 4.1; LMPTP block: -1.4

What do the screens show for `NC1=C(Cl)C(=O)c2ccc(S(N)(=O)=O)cc2C1=O`?
DNMT1 block: 79.8*; SUMO1-SIM PPI: 6.0; STEP inh: 8.7; Scp1 inh: 0.0; LMPTP block: 6.3

Results for O=C(O)CCN1C(=O)/C(=C/c2cn(-c3ccccc3)nc2-c2cccs2)SC1=S ?
DNMT1 block: 16.5; SUMO1-SIM PPI: -4.0; STEP inh: 73.9*; Scp1 inh: 38.0; LMPTP block: 80.9*

How did CC[n+]1c(/C=C/c2ccc(OC(C)=O)c(OC)c2)ccc2ccccc21 do in these assays?
DNMT1 block: -3.8; GRK2 inh: 0.0; SUMO1-SIM PPI: -44.5; STEP inh: -1.2; Scp1 inh: 55.0*; LMPTP block: 0.8

Results for CCCCn1c(N)c(N(CCC(C)C)C(=O)c2[nH]c(C)c(C(=O)OCC)c2C)c(=O)[nH]c1=O ?
DNMT1 block: -0.8; GRK2 inh: 1.0; SUMO1-SIM PPI: 3.2; STEP inh: -1.2; Scp1 inh: 1.2; LMPTP block: -0.9

What do the screens show for `Cc1nc2ccc(S(=O)(=O)NCC(=O)NCCN3CCCCCC3)cc2s1`?
DNMT1 block: 1.5; GRK2 inh: 0.0; SUMO1-SIM PPI: 46.2*; STEP inh: 5.2; Scp1 inh: 2.9; LMPTP block: 11.8

What do the screens show for `Nc1ccn(Cc2ccc(F)cc2)n1`?
DNMT1 block: 0.0; GRK2 inh: 4.0; SUMO1-SIM PPI: 75.6*; STEP inh: -1.7; Scp1 inh: 0.9; LMPTP block: -1.0

Results for CN1CCN(C2=C(Cl)C(=O)c3ccccc3C2=O)CC1 ?
DNMT1 block: 87.3*; SUMO1-SIM PPI: 62.3*; STEP inh: 6.4; Scp1 inh: -7.6; LMPTP block: 28.1

Results for CCN(CC)c1ccc(/C=N/NC(=O)c2cccc(S(=O)(=O)Nc3ccccc3OC)c2)c(O)c1 ?
DNMT1 block: -9.9; GRK2 inh: 70.0*; SUMO1-SIM PPI: 4.9; STEP inh: -0.6; Scp1 inh: 16.8; LMPTP block: 3.6

How did COc1ccc(CNC(=O)c2cc3cc(OC)ccc3oc2=O)cc1 do in these assays?
DNMT1 block: 4.0; GRK2 inh: 3.0; SUMO1-SIM PPI: -35.0; STEP inh: 0.7; Scp1 inh: -5.2; LMPTP block: 0.8

Results for Cc1ccc(/C=C/c2nc3sc(C(=O)O)c(C)c3c(=O)[nH]2)cc1[N+](=O)[O-] ?
DNMT1 block: 24.1; GRK2 inh: 9.0; SUMO1-SIM PPI: 15.7; STEP inh: 99.0*; Scp1 inh: 89.4*; LMPTP block: 64.4*

What do the screens show for `COc1ccc2cc(C(=O)Nc3ccccc3)sc(=O)c2c1OC`?
DNMT1 block: 6.5; GRK2 inh: 6.0; SUMO1-SIM PPI: -9.9; STEP inh: 8.0; Scp1 inh: 36.3; LMPTP block: 1.6

How did Cc1nc(COc2ccc(C(=O)NCc3ccccc3CN3CCCCC3)cc2)cs1 do in these assays?
DNMT1 block: 4.0; GRK2 inh: 0.0; SUMO1-SIM PPI: 0.4; STEP inh: -2.2; Scp1 inh: -2.5; LMPTP block: -1.0

What do the screens show for `O=C1/C(=C\c2ccco2)CCC/C1=C\c1ccco1`?
DNMT1 block: 73.0*; GRK2 inh: 5.0; SUMO1-SIM PPI: -4.3; STEP inh: -13.5; Scp1 inh: -27.1; LMPTP block: 3.0

What do the screens show for `COc1cccc(-n2c(SCc3cc(=O)oc4cc(O)c(O)cc34)nc3ccccc3c2=O)c1`?
DNMT1 block: 30.6; GRK2 inh: 6.0; SUMO1-SIM PPI: 2.1; STEP inh: 12.0; Scp1 inh: 31.9; LMPTP block: 52.1*

Results for COc1ccc(-c2noc(CCCC(=O)N3CCN(c4cc(C)ccc4C)CC3)n2)cc1 ?
DNMT1 block: -2.9; GRK2 inh: 1.0; SUMO1-SIM PPI: 41.9*; STEP inh: 7.4; Scp1 inh: 3.9; LMPTP block: 5.5

How did COc1ccc(-c2csc(/C(C#N)=C\c3ccc(OC)c([N+](=O)[O-])c3)n2)cc1 do in these assays?
DNMT1 block: 3.6; GRK2 inh: 90.0*; SUMO1-SIM PPI: -1.4; STEP inh: -0.5; Scp1 inh: -12.9; LMPTP block: -0.1

Compound activity as filed in PubChem BioAssay.
